The target in data set [1] is T1, Voltage-gated L-type calcium channel (Rattus norvegicus, UniProt P22002+Q02485+P27732). As to the kind of experiment: Percentage decrease in blood pressure at a dose of 135 uM/kg for 12-18 hr in spontaneously hypertensive rats. Format: functional, tissue-based. The essentials:
(§1)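 Spontaneously hypertensive rats, n = 5, given 135 µmol/kg orally; systolic pressure recorded directly; maximum percent fall from predrug control noted within 0-6, 6-12 and 12-18 h windows after dosing; mean of five rats.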

In data set [2] the target is T1, Voltage-gated L-type calcium channel. As to the kind of experiment: Percentage decrease in blood pressure at a dose of 135 uM/kg for 6-12 hr in spontaneously hypertensive rats. Format: functional, tissue-based. In a few lines: as §1
The nature of data set [3]: Partition coefficient (logP). In kind it is physicochemical. As to conditions: octanol/water.
A short description of data set [4]: Concentration required to cause 50% relaxation of maximal contraction in circumferential rabbit aorta strips in response to KCl (100 mM). In kind it is functional, tissue-based, Oryctolagus cuniculus. As to conditions: Oryctolagus cuniculus, Aorta.
Data set [5] deals with T1, Voltage-gated L-type calcium channel. Briefly: Percentage decrease in blood pressure at a dose of 135 uM/kg for 0-6 h in spontaneously hypertensive rats. Format: functional, tissue-based. In a few lines:
as §1

For data set [6] the target is unchanged. As to the kind of experiment: Percentage decrease in blood pressure at a dose of 135 uM/kg for 0-6 hr in spontaneously hypertensive rats. Format: functional, tissue-based. In a few lines: as §1
Data set [7] shares this target. Briefly: Percentage decrease in blood pressure at a dose of 270 umol/kg for 12-18 h in spontaneously hypertensive rats. In kind it is functional, tissue-based. In a few lines:
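Spontaneously hypertensive rats, n = 5, dosed orally at 270 µmol/kg; systolic pressure recorded directly; maximum percent fall from predrug control within the 12-18 h window after dosing; mean of five rats.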

As for `COc1ccc([C@@H]2Cc3c(cccc3C(F)(F)F)N(CCN(C)C)C(=O)[C@@H]2Cc2ccccc2)cc1`, the “Decrease in blood pressure” value in data set [1] is listed as 6%; in data set [2], 8%; in data set [5] it was 14%. Further, the logP in data set [3] was determined as 5.2. The compound also yielded an IC50 in data set [4] of 790 nM.

Turning to `COc1ccc([C@@H]2Cc3c(C(=O)O)cccc3N(CCN(C)C)C(=O)[C@@H]2OC(C)=O)cc1`, the “Decrease in blood pressure” value in data set [1] worked out at 10%; in data set [2], 9%; in data set [5], 8%. The logP in data set [3] was -4.1. The IC50 in data set [4] is > 30000 nM.

`COc1ccc([C@@H]2Cc3c(cccc3C(F)(F)F)N(CCN(C)C(C)=O)C(=O)[C@@H]2OC(C)=O)cc1`: the “Decrease in blood pressure” value in data set [1] is on record as 5%; in data set [2], 1%; in data set [6], 2%. The compound further came in with an IC50 in data set [4] of 4500 nM.

Consider `COc1ccc([C@@H]2Cc3cc(Cl)ccc3N(CCN(C)C)C(=O)[C@@H]2OC(C)=O)cc1`, for which the “Decrease in blood pressure” value in data set [2] is 14%; in data set [5], 13%; in data set [7], 18%. Also, the log partition coefficient (logP) in data set [3] was 2.2.

Take `CNC(=O)Oc1ccc2c(c1)C[C@@H](c1ccc(OC)cc1)[C@@H](OC(C)=O)C(=O)N2CCN(C)C`: the entries for the “Decrease in blood pressure” value in data set [1], in data set [2] and in data set [5] were 12%, 10% and 7%, respectively. In data set [3], this compound came in with a logP of 0.31. For the same compound, in data set [4], the IC50 was found to be 310 nM.

`COc1ccc([C@@H]2Cc3cc(C(F)(F)F)ccc3N(CCN(C)C)C(=O)[C@@H]2OC(C)=O)cc1`: the figures for the “Decrease in blood pressure” value in data set [1], in data set [2] and in data set [5] were 18%, 19% and 19%, respectively. The logP in data set [3] stood at 2.8. This compound also gave an IC50 in data set [4] of 1900 nM.

What is called logP is a log measure of how a compound divides between an organic and an aqueous phase. Higher therefore signals higher lipophilicity. What is called IC50 is the concentration needed to halve the response being measured. A low value points to higher potency.
